Data taken from ChEMBL document CHEMBL1133021, “1,3,5-Trialkyl-2,4,6-triiodobenzenes: novel X-ray contrast agents for gastrointestinal imaging” (J Med Chem, 2000).

Legend:
Cricetinae gen. sp. [1] = assay: Number of hamsters (male) with follicular cell necrosis over the total number of tested at 4.56 g/kg of compound in iodinated form administered orally; 0/5; type: functional, Cricetulus griseus
Cricetinae gen. sp. [2] = assay: Number of hamsters (male) with follicular cell dilation over the total number of tested at 4.56 g/kg of compound in iodinated form administered orally; 0/5; type: functional, Cricetulus griseus
Cricetinae gen. sp. [3] = assay: Number of hamsters (male) with follicular cell mitotic figures above the control value, to that of total number of tested at 4.56 g/kg of compound in iodinated form administered orally; 0/5; type: functional, Cricetulus griseus
Mus musculus [4] = assay: Mortality observed in mouse tested for murine toxicity, 7 days after a single dose of compound containing 6.53 g/kg of iodinated form, administered as 40 mL/kg solution; type: functional
Outline: (§1)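 Mice, 3 per dose group, received a single oral dose of the test agent as a mineral oil-in-water emulsion. Doses were 10, 20 or 40 mL/kg, about 1-, 2- and 4-fold the anticipated human dose of 114 mg I/mL. Emulsion vehicle alone at 40 mL/kg was the control. Clinical signs and mortality were checked several times on the dosing day, then daily for 7 days. Body weight was taken at 24 h and 1 week, and survivors were necropsied on day 7. Read-out was deaths over animals dosed.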

Mus musculus [5] = assay: Mortality observed in mouse tested for murine toxicity after a single dose of compound (6.26 g/kg) containing iodinated form (1.91 g/kg) of it, administered as 10 mL/kg solution; 1/3; type: functional
Mus musculus [6] = assay: Mortality observed in mouse tested for murine toxicity after a single dose of compound (2.80 g/kg) containing iodinated form (0.853 g/kg) of it, administered as 10 mL/kg solution; 1/3; type: functional
Mus musculus [7] = assay: Mortality observed in mouse tested for murine toxicity, 7 days after a single dose of compound containing 3.27g/kg of iodinated form, administered as 20 ml/kg solution; type: functional; outline: as §1
Mus musculus [8] = assay: Mortality observed in mouse tested for murine toxicity after a single dose of compound (12.5 g/kg) containing iodinated form (3.81 g/kg) of it, administered as 10 mL/kg solution; 3/3; type: functional
Mus musculus [9] = assay: Mortality observed in mouse tested for murine toxicity after a single dose of compound (5.34 g/kg) containing iodinated form (1.63 g/kg) of it, administered as 10 mL/kg solution; 3/3; type: functional
Cricetinae gen. sp. [10] = assay: Number of hamsters (male) with follicular cell dilation over the total number of tested at 4.56 g/kg of compound in iodinated form administered orally; 1/3; type: functional, Cricetulus griseus
Cricetinae gen. sp. [11] = assay: Number of hamsters (female) with follicular cell necrosis over the total number of tested at 4.56 g/kg of compound in iodinated form administered orally; 1/6; type: functional, Cricetulus griseus
Cricetinae gen. sp. [12] = assay: Number of hamsters (female) with follicular cell dilation over the total number of tested at 4.56 g/kg of compound in iodinated form administered orally; 1/3; type: functional, Cricetulus griseus
Mus musculus [13] = assay: Toxicity in mice evaluated, after a single dose of compound containing 1.14 g/kg of iodinated form administered as 10 mL/kg solution; NT=No toxicity; type: organism-based; details: in vivo, 1140 mg/kg; outline: as §1
Mus musculus [14] = assay: Mortality observed in mouse tested for murine toxicity after a single dose of compound (8.49 g/kg) containing iodinated form (4.56 g/kg) of it, administered as 40 mL/kg solution; 0/3; type: functional; outline: as §1
Cricetinae gen. sp. [15] = assay: Number of hamsters (male) with follicular cell necrosis over the total number of tested at 4.56 g/kg of compound in iodinated form administered orally; 0/3; type: functional, Cricetulus griseus
Cricetinae gen. sp. [16] = assay: Number of hamsters (male) with follicular cell mitotic figures above the control value, to that of total number of tested at 4.56 g/kg of compound in iodinated form administered orally; 1/3; type: functional, Cricetulus griseus
Cricetinae gen. sp. [17] = assay: Number of hamsters (female) with follicular cell mitotic figures above the control value, to that of total number of tested at 4.56 g/kg of compound in iodinated form administered orally; 1/3; type: functional, Cricetulus griseus
Mus musculus [18] = assay: Toxicity in mice evaluated, after a single dose of compound containing 2.28 g/kg of iodinated form administered as 20 ml/kg solution; NT=No toxicity; type: organism-based; details: in vivo, 2280 mg/kg; outline: as §1
Cricetulus griseus [19] = organism: Cricetulus griseus; assay: Percent of compound (40 uM) present in unmetabolized form in hamsters after incubation with microsomes for 60 min; type: functional; details: Microsome
Outline: (§2)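 Substrate at 40 µM was incubated 60 min with male Sprague-Dawley rat or male golden Syrian hamster liver microsomes, in duplicate, with sampling at 0, 15, 30 and 60 min. Aliquots were zinc sulfate-quenched, propan-2-ol-extracted and run on isocratic reversed-phase C8 HPLC. Intact drug is expressed relative to 0 min control values.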

Cricetinae gen. sp. [20] = assay: Number of hamsters (female) with follicular cell mitotic figures above the control value, to that of total number of tested at 4.56 g/kg of compound in iodinated form administered orally; 3/3; type: functional, Cricetulus griseus
Cricetinae gen. sp. [21] = assay: Number of hamsters (female) with follicular cell necrosis over the total number of tested at 4.56 g/kg of compound in iodinated form administered orally; 0/3; type: functional, Cricetulus griseus
Mus musculus [22] = assay: Mortality observed in mouse tested for murine toxicity after a single dose of compound (7.00 g/kg) containing iodinated form (4.56 g/kg) of it, administered as 40 mL/kg solution; 0/3; type: functional; outline: as §1
Cricetinae gen. sp. [23] = assay: Number of hamsters (male) with follicular cell mitotic figures above the control value, to that of total number of tested at 4.56 g/kg of compound in iodinated form administered orally; 3/3; type: functional, Cricetulus griseus
Homo sapiens = organism: Homo sapiens; assay: Compound (4 uM) was evaluated for the half-life period in humans after incubation with microsomes for 60 min; details: Microsome
Rattus norvegicus [24] = organism: Rattus norvegicus; assay: Percent of compound (40 uM) present in unmetabolized form in rats after incubation with microsomes for 60 min; type: functional; details: Microsome; outline: as §2
Cricetulus griseus [25] = organism: Cricetulus griseus; assay: Compound (4 uM) was evaluated for the half-life period in hamster after incubation with microsomes for 60 min; type: functional; details: Microsome
Outline: (§3)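 Liver microsomes from male Sprague-Dawley rat, male golden Syrian hamster or human, incubated with substrate at 4 µM. Duplicate incubates were sampled at 0, 15, 30 and 60 min, quenched with saturated zinc sulfate and extracted with propan-2-ol. Samples were analysed by isocratic reversed-phase C8 HPLC (65% i-PrOH/water, 0.1% TFA). Values were normalized to the 0 min control to derive half-life (n = 2).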

Rattus norvegicus [26] = organism: Rattus norvegicus; assay: Compound (4 uM) was evaluated for the half-life period in rats after incubation with microsomes for 60 min; type: functional; details: Microsome; outline: as §3
Cricetinae gen. sp. [27] = assay: Number of hamsters (male) with follicular cell necrosis over the total number of tested at 4.56 g/kg of compound in iodinated form administered orally; 3/3; type: functional, Cricetulus griseus
Cricetinae gen. sp. [28] = assay: Number of hamsters (female) with follicular cell dilation over the total number of tested at 4.56 g/kg of compound in iodinated form administered orally; 3/3; type: functional, Cricetulus griseus
Cricetinae gen. sp. [29] = assay: Number of hamsters (male) with follicular cell dilation over the total number of tested at 4.56 g/kg of compound in iodinated form administered orally; 3/3; type: functional, Cricetulus griseus

CC(C)CCCCCc1c(I)c(CCCCCC(C)C)c(I)c(CCCCCC(C)C)c1I
Necrosis (Cricetinae gen. sp. [1]): 0
Dilation (Cricetinae gen. sp. [2]): 0
Mitotic figures (Cricetinae gen. sp. [3]): 0

CCOC(=O)CCCCCCCCC(C)c1ccc(I)cc1 (configuration not stated) [IOPHENDYLATE]
Mortality (Mus musculus [4]): 100%
Mortality (Mus musculus [5]): 1 number of descendants/number of tested
Mortality (Mus musculus [6]): 1 number of descendants/number of tested
Mortality (Mus musculus [7]): 100%
Mortality (Mus musculus [8]): 3 number of descendants/number of tested
Mortality (Mus musculus [9]): 3 number of descendants/number of tested

CCCCCCc1c(I)c(CCCCCC)c(I)c(CCCCCC)c1I
Dilation (Cricetinae gen. sp. [10]): 1
Necrosis (Cricetinae gen. sp. [11]): 0
Dilation (Cricetinae gen. sp. [12]): 0
Toxicity (Mus musculus [13]): Not toxic
Mortality (Mus musculus [14]): 0 number of descendants/number of tested
Necrosis (Cricetinae gen. sp. [15]): 0
Mitotic figures (Cricetinae gen. sp. [16]): 1
Mitotic figures (Cricetinae gen. sp. [17]): 0
Toxicity (Mus musculus [18]): Not toxic

CCCCCCC(C)Oc1c(I)cc(I)cc1I (configuration not stated)
Intact (Cricetulus griseus [19]): 73%
Mitotic figures (Cricetinae gen. sp. [20]): 3
Toxicity (Mus musculus [13]): Not toxic
Necrosis (Cricetinae gen. sp. [21]): 0
Mortality (Mus musculus [22]): 0 number of descendants/number of tested
Mitotic figures (Cricetinae gen. sp. [23]): 3
T1/2 (Homo sapiens): 132 min
Intact (Rattus norvegicus [24]): 73%
T1/2 (Cricetulus griseus [25]): 15 min
T1/2 (Rattus norvegicus [26]): 36 min
Necrosis (Cricetinae gen. sp. [27]): 2
Dilation (Cricetinae gen. sp. [28]): 3
Toxicity (Mus musculus [18]): Not toxic
Dilation (Cricetinae gen. sp. [29]): 3
